# Bioassay records as filed in PubChem.
# This is a sample that favours compounds with a hit; in the whole collection about 4.6% have one here.
# p97 inhibitor – human p97 ATPase inhibition; inhibition, % at 8 µM; recombinant p97 ATPase, Kinase-Glo ATP luminescence, 3 h; 0.42% of 220,000 active; AID 1481; in the data active = inhibition above about 15%
# Wee1 degr inh – human Wee1 degradation inhibition, primary screen. P30291. HeLa Luc-Wee1K328M stability, luciferase luminescence; 100% = proteasome inhibitor MG132 effect. reporter increase, % at 5 µM. 1.2% of 220,000 active;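 active = activation above the mean of all tested compounds plus 3 SD, set per screening run, cut at about 8.8% in these data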;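 note: cells exposed to compound for 20 h before luminescence read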
# Target sequence (P30291 whole entry K328M): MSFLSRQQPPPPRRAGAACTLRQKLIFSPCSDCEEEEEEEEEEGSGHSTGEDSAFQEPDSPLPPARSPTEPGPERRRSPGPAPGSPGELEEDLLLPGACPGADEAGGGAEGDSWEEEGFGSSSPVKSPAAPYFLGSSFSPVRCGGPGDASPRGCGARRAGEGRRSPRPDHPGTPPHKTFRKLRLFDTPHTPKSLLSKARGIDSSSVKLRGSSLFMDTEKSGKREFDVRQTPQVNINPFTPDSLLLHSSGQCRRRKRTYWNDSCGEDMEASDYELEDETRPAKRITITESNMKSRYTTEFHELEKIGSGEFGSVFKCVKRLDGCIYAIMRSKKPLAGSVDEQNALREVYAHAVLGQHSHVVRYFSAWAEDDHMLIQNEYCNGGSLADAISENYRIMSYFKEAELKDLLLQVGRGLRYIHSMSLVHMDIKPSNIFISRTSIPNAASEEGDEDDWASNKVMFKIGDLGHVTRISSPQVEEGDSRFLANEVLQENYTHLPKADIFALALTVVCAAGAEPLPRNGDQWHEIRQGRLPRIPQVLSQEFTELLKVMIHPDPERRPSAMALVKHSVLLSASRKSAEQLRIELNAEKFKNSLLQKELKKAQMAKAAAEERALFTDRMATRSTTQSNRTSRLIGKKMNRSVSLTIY
# APP 5'UTR act – APP 5'UTR luciferase reporter activation | SH-SY5Y APP 5'UTR luciferase reporter, luminescence; zero percent = DMSO vehicle wells | activation, % at 2 µM | 1% of 190,000 active | AID 1276;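 active = activation above a set limit, based on mean plus 3 SD of controls, cut at about 140% in these data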
# NF-kB neuron act – raises NF-kB expression in human neuronal cells; NF-kB reporter expression; active compounds read high; fold change at 12.5 µM; 1.6% of 190,000 active; AID 1239; in the data active = fold change above about 3.3
# STAT1 act – STAT1 signaling activation; NIH 3T3 STAT1-luciferase reporter, IFN-gamma, luminescence; 100% = IFN-gamma alone, no compound; activation (% of control), % at 5.5 µM; 2.6% of 200,000 active;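 active = activation above the screen-wide mean activation plus 3 SD, cut at about 130% in these data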
# Mdm2 ligase inh – inhibitors of human Mdm2 E3 ubiquitin ligase; signal enhancement, % at 5 µM; cell-based MDM2 ubiquitination luciferase reporter, 2 h; 0 = plate control, 100 = twice control, blank-subtracted; 0.11% of 210,000 active;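 active = signal enhancement of 30% or more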;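 note: luminescence tracks abundance of the self-degrading MDM2-luciferase fusion protein; higher signal means inhibition of MDM2 E3 ligase activity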
#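 Material: Stable MDM2–luciferase fusion reporter cells | Amount: 2000 cells seeded into each well | Dosing: One concentration, 5 µM, with 0.2% DMSO | Incubation: 4 h cell settling then 2 h compound exposure, 37 °C | Measured by: Luciferase luminescence | Read-out basis: % enhancement relative to plate controls after blank subtraction | Benchmarks: Control and blank well means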
# p97 confirm – confirmation of human p97 ATPase inhibitors; shares compounds with p97 inhibitor; recombinant p97 ATPase, Kinase-Glo ATP luminescence; inhibition, % at 8 µM; 44% of 760 active; AID 1517;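 active = percent inhibition of p97 ATPase above a set limit, the primary screen's mean plus 3 SD, cut at about 15% in these data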
# Numbers stand for hits; - = inactive; . = no result given.
SMILES,p97 inhibitor,Wee1 degr inh,APP 5'UTR act,NF-kB neuron act,STAT1 act,Mdm2 ligase inh,p97 confirm
ClC(Cl)(Cl)c1nc(N/N=C/c2ccncc2)c2ccccc2n1,-,-,-,-,-,-,.
CCc1cc(C(=O)NNC(=S)Nc2cc(C)ccc2C)cs1,-,-,-,-,-,-,.
NCC12CC3CC(C1)CC(c1ccc(Cl)cc1)(C3)C2,-,-,-,-,-,-,.
Cc1cc(=O)cc(C)n1-c1ccc(Cl)cc1,-,-,-,-,-,-,.
COc1ccc(/C=C(\NC(=O)c2ccccc2)C(=O)NC2CCS(=O)(=O)C2)cc1 (centres undefined),-,-,.,.,.,-,.
C=CC(=O)N=c1sc2ccccc2n1-c1ccccc1,18,-,-,-,-,-,17
CC(C)(C)c1ccc(-c2noc(CCC(N)=O)n2)cc1,-,-,-,-,-,-,.
CC(=O)NCCC(=O)Nc1ccc(C(N)=O)cc1,23,-,-,-,-,-,-
O=C(NN=C1CCCCCCCCCCC1)c1ccncc1,-,-,-,-,-,-,.
Oc1cccc(/C=N/NC(=S)Nc2cccnc2)c1O,18,-,-,-,-,-,35
CC(C)(CC(=O)O)Cc1nc(-c2ccc(Cl)cc2)no1,19,-,-,-,-,-,-
O=C1Nc2ccccc2/C1=N\N=C\c1ccc(O)c(O)c1,19,-,.,.,.,-,16
CCn1c(COc2ccccc2Cl)nnc1SCC(=O)Nc1ncccc1C,-,-,-,-,-,-,.
CCOC(=O)CC(C#N)c1c[nH]c2ccccc12 (centres undefined),16,-,-,-,-,-,-
O=C1NCCN(Cc2ccc(Cl)c(F)c2)C1CC(=O)N1CCCCO1 (centres undefined),-,-,-,-,-,-,.
CCn1nc(CC(=O)Nc2nnc(CC(=O)N3CCOCC3)s2)c2ccccc2c1=O,20,-,-,-,-,-,-
N/C(=N\OC(=O)Cc1ccccc1[N+](=O)[O-])c1ccncc1,-,-,-,-,-,-,.
Cc1ccc(N(C(=O)Cn2nnc3ccccc32)C(C(=O)NCc2ccco2)c2ccc(C)o2)cc1 (centres undefined),-,-,-,-,-,-,.
COc1ccc(/C=N\NC(=O)c2cc(O)c(O)c(O)c2)cc1CN1CCN(c2ccc(F)cc2)CC1,17,-,-,-,-,-,26
CCOC(=O)c1cc([N+](=O)[O-])c([N+](=O)[O-])cc1NC(C)=O,16,-,-,-,-,-,35
CC/C(=C\C(=O)c1ccncc1)Nc1ccc(O)cc1,21,-,-,-,-,-,-
COc1ccccc1C(=O)N/C(=C\c1ccc(Br)cc1)C(=O)NCCC(=O)O,16,-,-,-,-,-,-
O=C(N/C(=C/C=C/c1ccccc1)C(=O)N1CCOCC1)c1ccccc1Br,-,-,-,-,-,-,.
N#C/C(=C\c1c(Cl)cccc1Cl)c1nc2ccccc2[nH]1,-,-,.,.,.,-,.
O=C(O)/C=C/C(=O)NC1CCCCCCCCCCC1,-,-,.,.,.,-,.
SMILES,p97 inhibitor,Wee1 degr inh,APP 5'UTR act,NF-kB neuron act,STAT1 act,Mdm2 ligase inh,p97 confirm
COC(=O)CCCCC1SCC(NC(=O)c2ccccc2)C1=O (centres undefined),17,-,-,-,-,-,-
CC(=O)c1ccc(N2CCN(C(=O)CCN3C(=S)NC(C)(C)CC3C)CC2)cc1 (centres undefined),-,-,-,-,-,-,.
COc1ccc(OC(=O)c2cnc3n(c2=O)CCS3)cc1,-,-,.,.,.,-,.
CCN1C(=O)c2ccc(-c3nc4ccccc4c(=O)o3)cc2C1=O,24,-,-,-,-,-,-
O=c1[nH]c(CN2CCCCC2)nc2ccccc12,25,-,-,-,-,-,-
C#CCOCCOCCOCCNc1nc(N2CCN(C(=O)[C@H](Cc3ccc(O)cc3)n3cc([C@@H](N)CC(C)C)nn3)CC2)nc(N2CCN(C(=O)[C@H](Cc3ccc(O)cc3)n3cc([C@@H](N)CC(C)C)nn3)CC2)n1,18,-,-,-,-,.,-
N#Cc1c(-c2ccccc2)c(-c2ccccc2)nn(CC(=O)NNC(=O)Nc2ccc(Cl)cc2)c1=O,31,-,.,.,.,-,27
C#CCOCCOCCOCCNc1nc(N2CCN(C(=O)[C@H](Cc3ccc(O)cc3)n3cc([C@@H](N)CC(C)C)nn3)CC2)nc(N2CCN(C(=O)[C@H](Cc3cc4ccccc4[nH]3)n3cc([C@@H](N)CC(C)C)nn3)CC2)n1,20,-,-,-,-,.,-
Oc1ccc(/C=N/NC(=S)Nc2cccnc2)c(O)c1O,20,-,.,.,.,.,20
COC(=O)Nc1ccc(OCc2ccccc2)cc1,-,-,-,-,-,-,.
CC1CC(=O)c2c(cc3c(-c4c(O)cc(O)c5c(O)c6c(cc45)OC(C)CC6=O)c(O)cc(O)c3c2O)O1 (centres undefined),56,-,-,-,-,-,49
O=C(Oc1ccccc1C(=O)Nc1ccccc1)c1ccc(Br)c([N+](=O)[O-])c1,-,-,-,-,-,-,.
O=c1[nH]c(S)c(/C=C2\C=Nc3ccccc32)s1,22,-,.,.,.,-,16
Cc1ccccc1N=Nc1c(C)[nH]n(C(N)=S)c1=O,-,-,-,-,-,-,.
FC(F)Sc1ccc(NC(=S)NC2CCCC2)cc1,-,-,-,-,-,-,.
N#CC1=C(N)NC(SCC(=O)c2ccc(Br)cc2)=C(C#N)C12CCCCC2,15,-,-,-,-,-,-
CCN(CC)S(=O)(=O)c1cc(-c2nnc(-c3ccc(Br)cc3)o2)ccc1Br,-,-,-,-,-,-,.
C=CCN(C(=O)c1csnn1)C(C(=O)NC(C)(C)C)c1ccncc1 (centres undefined),-,-,-,-,-,-,.
C=CCN1C(=O)N(/C=C/C)c2cccc3cccc1c23,15,-,-,-,-,-,-
Oc1ccccc1-c1nnc(SCCN2CCOCC2)n1Cc1ccccc1,15,-,-,-,-,-,-
C#CCOCCOCCOCCNc1nc(N2CCN(C(=O)[C@H](CCCCN)n3cc([C@@H](N)CC(C)C)nn3)CC2)nc(N2CCN(C(=O)[C@H](Cc3cc4ccccc4[nH]3)n3cc([C@@H](N)Cc4ccc(O)cc4)nn3)CC2)n1,21,-,-,-,-,.,16
COc1ccc(-c2cc(C(=O)c3c(N)n(C)c(=O)n(C)c3=O)c3ccccc3n2)cc1OC,-,-,-,-,-,-,.
Cn1c(-c2ccccc2)c(/C=N/NC(=O)c2ccc(O)cc2)c2ccccc21,17,-,.,.,.,-,28
COc1cccc(-c2nn(-c3ccccc3)cc2CN(C)Cc2c(C)nc3ccccn23)c1,-,-,-,-,-,-,.
Cc1ccc(C)c(S(=O)(=O)C(C#N)c2nc3ccccc3nc2N2CCCC2)c1 (centres undefined),19,-,-,-,-,-,-
